Compound activity from PubChem.
A selection: hits, their analogues and other compounds. The true share with any hit is near 2.4%.
TPT1 inhibitor = inhibitors of Candida albicans tRNA 2'-phosphotransferase TPT1 | inhibition, % at 5 µM | hit rate 0.81% among 300,000 | AID 1962 | recombinant caTPT1, FP RNA substrate dephosphorylation;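 active = inhibition above the mean of all tested compounds plus 3 SD, set per screening campaign, cut at about 24% in these data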
Neddylation inh = cullin neddylation inhibition | inhibition, % at 25 µM | hit rate 0.58% among 360,000 | TR-FRET cullin neddylation, biochemical; in the data active = inhibition above about 36%
CSN inh = inhibitors of human CSN-mediated cullin deneddylation | Q92905 | Purified CSN, SCF-Nedd8-OG deneddylation, fluorescence polarization | inhibition, % at 12.5 µM | hit rate 0.38% among 360,000;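 active = pattern-corrected inhibition above about 35%, with an unprinted fluorescence ratio check between 0.5 and 1.5, limit read from the data, passing the limit was not always enough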
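Schedule: reaction 90 min, room temperature / Assay system: HEK293T-derived human Csn5 enzyme / Input: Csn5 at 0.24 nM final / Measure: inhibition of Csn5 cleavage, % / Control set: substrate-only high control, full reaction low control / Technique: fluorescence polarization of the substrate / Buffer or medium: Tris/NaCl/DTT buffer, pH 7.5 / Reagent: SCFSkp2-Nedd8OG substrate at 10 nM final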
Rin1-Abl PPI inh = blocks binding of human Rin1 to Abl | P00519+Q13671 | hit rate 0.4% among 360,000 | TR-FRET Rin1/Abl binding, biochemical | inhibition, % at 7.35 µM; in the data active = inhibition above about 5%, passing the limit was not always enough
Rpn11 block = inhibitors of human proteasome Rpn11 | O00487 | human 26S proteasome, Ub4-pepOG fluorescence polarization; 20S core pre-blocked with epoxomicin | inhibition, % at 20 µM | hit rate 0.59% among 360,000;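 active = inhibition at 20 µM, scaled to each plate's controls, above about 33%, limit read from the data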
HNF4A DNA FP = change in binding of human HNF4 alpha to DNA; activity change, % at 10 µM; HNF4a-FITC DNA binding, fluorescence polarization, 1 h; P41235; hit rate 0.3% among 360,000; in the data active = activity change above about 30%, passing the limit was not always enough
Rpn11 confirm = confirmation of human proteasome Rpn11 inhibitors. shares compounds with Rpn11 block. hit rate 29% among 1,900. AID 602318. inhibition, % at 20 µM. purified human 26S proteasome, Ub4-pepOG fluorescence polarization; proteasome pretreated with epoxomicin
MMP-2 inh = counter-screen for RPN11 inhibitors: inhibition of human MMP-2 | shares compounds with Rpn11 block | recombinant MMP-2, FRET peptide cleavage fluorescence | inhibition, % at 20 µM | hit rate 4% among 1,900;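 also: human MMP-2 activated beforehand with APMA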
Thrombin FP = counter-screen for RPN11 inhibitors: inhibition of bovine thrombin; AID 602333; inhibition, % at 20 µM; shares compounds with Rpn11 block; bovine thrombin cleavage of Ub4-pepOG, fluorescence polarization; hit rate 13% among 1,900;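 active = mean inhibition at least 40% at 20 µM, or signal 3 deviations below plate average, so some actives read negative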
Each line names hits and unclear results; the compound was inactive in the other large screens (follow-up assays come after a bar, where shown). Rule as the data show it, unless noted: active = inhibition above about 40%; inactive = the rest.

CC1C(=O)N(Cc2cn(Cc3ccco3)nn2)CCS(=O)(=O)N1Cc1ccc(-c2cccnc2)cc1 (stereo not drawn)	Rpn11 block 46 (no result: TPT1 inhibitor) | Rpn11 confirm inactive | MMP-2 inh inactive | Thrombin FP inactive
O=C(CSc1cccc2cccnc12)N1CCCC1	Rpn11 block 71 (not shown: Neddylation inh) | Rpn11 confirm inactive | MMP-2 inh inactive | Thrombin FP inactive
O=C1C2C3C=CC(C3)C2C(=O)N1c1cccc(-c2nc3ccccc3o2)c1 (stereo not drawn)	Rpn11 block 54 | Rpn11 confirm inactive | MMP-2 inh inactive | Thrombin FP inactive
COc1ccc(C(=O)Nn2c(CC(C)C)nc3cc(Cl)ccc3c2=O)c(OC)c1	none
O=C(CN1C(=O)CCC1=O)Nc1ccc2c3c(cccc13)CC2	Rpn11 block 102 | Rpn11 confirm inactive | MMP-2 inh inactive | Thrombin FP inactive
Cn1c(=O)c2ncn(CC(=O)Nc3ccc4c5c(cccc35)CC4)c2n(C)c1=O	Rpn11 block 52 | Rpn11 confirm inactive | MMP-2 inh inactive | Thrombin FP inactive
Cn1nnnc1SCSc1nnnn1C	none
COc1cc(/C=C2\SC(N3CCC(C)CC3)=NC2=O)ccc1O	Rpn11 block 65 | Rpn11 confirm inactive | MMP-2 inh inactive | Thrombin FP inactive
O=C(N/N=C/c1ccncc1)c1ccc(NC(=O)c2cccc(Cl)c2)cc1	CSN inh 78, Rpn11 block 52 | Rpn11 confirm inactive | MMP-2 inh inactive | Thrombin FP inactive
CCCCOc1nc2ccccc2nc1C(C#N)C(=O)NC1CCCCC1 (stereo not drawn)	Rpn11 block 56 | Rpn11 confirm inactive | MMP-2 inh inactive | Thrombin FP inactive
Cc1cc(C(C#N)c2ccc(Cl)cc2)c(Cl)cc1NC(=O)c1cc(I)cc(I)c1O (stereo not drawn)	Rpn11 block 47 | Rpn11 confirm inactive | MMP-2 inh inactive | Thrombin FP inactive
O=[N+]([O-])c1ccc(NCCCO)c(S(=O)(=O)N2CCOCC2)c1	none
Cn1c(C(=O)NCCCN2CCCCCC2)cc2c(=O)n(C)c3ccccc3c21	Rpn11 block 68 | Rpn11 confirm inactive | MMP-2 inh inactive | Thrombin FP inactive
O=C(CN1C(=O)S/C(=C\c2ccc(-c3cc(C(=O)O)ccc3Cl)o2)C1=O)Nc1ccc2c(c1)OCO2	Rpn11 block 169 (no result: TPT1 inhibitor) | Rpn11 confirm inactive | MMP-2 inh inactive | Thrombin FP inactive
O=C(NCC(c1ccco1)N1CCCC1)c1cc2ccccc2s1 (stereo not drawn)	none (no result: TPT1 inhibitor)
CN(C)C(=O)CSc1cccc2cccnc12	Rpn11 block 69 (not shown: Neddylation inh) | Rpn11 confirm inactive | MMP-2 inh inactive | Thrombin FP inactive
CSC(=Nc1ccccc1)N=C(SCc1ccccc1)N(C)C	none (no result: TPT1 inhibitor)
CCN(CC1COc2ccccc2O1)C(=S)NC1CC2CCC1C2 (stereo not drawn)	none
CCN(CC)c1ccc(C=C2C(=O)OC(c3ccccc3)OC2=O)cc1 (stereo not drawn)	Rpn11 block 77 | Rpn11 confirm 77 | MMP-2 inh inactive | Thrombin FP 76
COc1ccc(NC(=O)c2cc(-c3ccc(C)cc3)on2)cc1OC	none
COc1cc2c(C(=O)N(C)c3ccc(F)cc3)cn(C)c(=O)c2cc1OC	none
CCOc1ccc(/C=C2\SC(=S)N(CCC(=O)Nc3ccc(C(=O)O)cc3)C2=O)cc1	Rpn11 block 44 | Rpn11 confirm inactive | MMP-2 inh inactive | Thrombin FP inactive
COc1cc(Cl)c(C)cc1NC(=O)c1ccccc1NC(=O)CN1CCN(C(C)=O)CC1	none (no result: TPT1 inhibitor)
O=C(N/N=C/c1cn(-c2ccccc2)nc1-c1ccc2c(c1)OCCO2)c1ccncc1	Rpn11 block 82 | Rpn11 confirm inactive | MMP-2 inh inactive | Thrombin FP inactive
Clc1ccc(Cc2nc(-c3cccnc3)no2)cc1	none
